Laboratory results: ChEMBL document CHEMBL1671863, “Inhibition of OXA-1 beta-lactamase by penems” (Antimicrob Agents Chemother, 2008)
Active and inactive are the calls of the source. No cut-off for these calls is given here.

Key:
[1] = Inhibition of beta-lactamase OXA-1 expressed in Escherichia coli BL21 (DE3) using nitrocefin substrate by spectrophotometry
Outline: (§1)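 Periplasmic OXA-1 (IPTG-induced, purified by isoelectric focusing ± gel filtration) assayed at 23°C in 50 mM sodium phosphate with 20 mM bicarbonate; 18 nM enzyme, 75 μM nitrocefin read at 482 nm with rising inactivator (penems 50–1,100 nM, tazobactam 50–3,000 μM). kobs from time-course fits plotted against inhibitor concentration gave kinact, then Ki.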

[2] = Ratio of Kinact to Ki for beta-lactamase OXA-1 expressed in Escherichia coli BL21 (DE3) using nitrocefin substrate by spectrophotometry; outline: as §1
[3] = Ratio of Kcat to Kinact for beta-lactamase OXA-1 expressed in Escherichia coli BL21 (DE3) using nitrocefin substrate by spectrophotometry
Outline: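 Partition ratio kcat/kinact set by turnover number: purified OXA-1 (40 μM) mixed 1:1 with inhibitor, 23°C, 50 mM sodium phosphate plus 20 mM bicarbonate, nitrocefin as reporter; inactivation followed up to 900 s and recovery of activity checked to 24 h.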

[4] = Inhibition of beta-lactamase OXA-1 expressed in Escherichia coli DH10B assessed as reduction of piperacillin MIC at 4 mg/L
Outline: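 E. coli DH10B carrying plasmid RGN238 blaOXA-1 tested by agar dilution on Luria Bertani agar, 10⁴ CFU/spot from a Steers replicator; inhibitor held fixed at 4 μg/ml while piperacillin was raised in doubling dilutions.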

[5] = Binding affinity to beta-lactamase OXA-1 expressed in Escherichia coli BL21 (DE3) assessed as compound-enzyme covalent attachment by electrospray ionization mass spectrometry
Outline: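 Purified OXA-1 (40 μM) incubated 15 min with 1.2 mM inhibitor (30:1 inhibitor:enzyme) in 20 mM diethanolamine, pH 8.6; protein diluted in acetonitrile-1% formic acid to 10 μM and analysed intact by nanospray ESI-QTOF MS; deconvoluted spectra compared with apo enzyme (theoretical mass 28,132 Da).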

Kinact [1] | Ratio [2] | Ratio [3] | inhibition [4] | inhibition [5] | SMILES | Ki [1]
0.13 s⁻¹ | 2.9 µM⁻¹ s⁻¹ | 0 | Active | Active | O=C(O)C1=CS[C@@H]2/C(=C\c3cc4n(n3)CSC4)C(=O)N12 [PENEM-1] | 0.045 µM
0.11 s⁻¹ | 9.2 µM⁻¹ s⁻¹ | 0 | Active | Active | O=C(O)C1=CS[C@@H]2/C(=C\c3cc4n(n3)CSCC4)C(=O)N12 [PENEM-2] | 0.012 µM

SMILES | Kinact [1] | Ratio [2] | Ratio [3] | inhibition [4] | inhibition [5] | Ki [1]
C[C@]1(Cn2ccnn2)[C@H](C(=O)O)N2C(=O)C[C@H]2S1(=O)=O [TAZOBACTAM] | 0.12 s⁻¹ | 0.0015 µM⁻¹ s⁻¹ | 349 |  |  | 80 µM
